Consider three molecules from ChEMBL document CHEMBL2375290, “Nonclassical antifolates, part 3: synthesis, biological evaluation and molecular modeling study of some new 2-heteroarylthio-quinazolin-4-ones” (Eur J Med Chem, 2013).

Test [1] concerns Micrococcus luteus. Put plainly: Antimicrobial activity against Micrococcus luteus after 24 hrs by micro-dilution susceptibility method. The test is classed as functional. Put shortly: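 MIC by broth microdilution in Müller-Hinton broth against M. luteus IFO 3232, the same strain used in the disc-diffusion primary screen.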
In test [2] the test system is Bacillus subtilis. Put plainly: Antimicrobial activity against Bacillus subtilis at 200 ug after 24 hrs by agar disc diffusion method. The test is classed as functional. As to conditions: read-out: DIZ. On the technique in general: Agar diffusion results depend on both activity and mobility in agar.
The target of the next test is T1, Dihydrofolate reductase (Bos taurus, UniProt P00376).
T1 sequence (P00376 whole entry): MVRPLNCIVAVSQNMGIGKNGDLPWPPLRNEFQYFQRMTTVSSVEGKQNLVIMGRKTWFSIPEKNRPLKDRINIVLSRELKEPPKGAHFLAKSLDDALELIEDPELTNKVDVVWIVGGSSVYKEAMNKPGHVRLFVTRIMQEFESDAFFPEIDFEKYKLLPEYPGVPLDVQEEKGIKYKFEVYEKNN
Briefly: Inhibition of bovine DHFR after 2 mins by spectrophotometry.

Test [3] concerns Pseudomonas aeruginosa. Put plainly: Antimicrobial activity against Pseudomonas aeruginosa after 24 hrs by micro-dilution susceptibility method. The test is classed as functional. A digest of the protocol:
(§1)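 Broth microdilution in Müller-Hinton broth against S. aureus IFO 3060, B. subtilis IFO 3007, E. coli IFO 3301 and P. aeruginosa IFO 3448. These are the same standard strains used in the disc-diffusion primary screen. Compounds were solubilized in DMSO. MIC recorded as the minimal inhibitory concentration.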

For test [4], the system named is Escherichia coli. Put plainly: Antimicrobial activity against Escherichia coli after 24 hrs by micro-dilution susceptibility method. Background: In broth dilution the organism is exposed to a series of concentrations in liquid medium.
The subject of test [5] is Pseudomonas aeruginosa. Briefly: Antimicrobial activity against Pseudomonas aeruginosa at 200 ug after 24 hrs by agar disc diffusion method. The test is classed as functional. As to conditions: read-out: DIZ.
In test [6] the test system is Escherichia coli. Put plainly: Antimicrobial activity against Escherichia coli at 200 ug after 24 hrs by agar disc diffusion method. The test is classed as functional. Particulars: read-out: DIZ.
Test [7] deals with Bacillus subtilis. Briefly: Antimicrobial activity against Bacillus subtilis after 24 hrs by micro-dilution susceptibility method. The test is classed as functional. Put shortly:
as §1

The test system of test [8] is Staphylococcus aureus. Briefly: Antimicrobial activity against Staphylococcus aureus at 200 ug after 24 hrs by agar disc diffusion method. The test is classed as functional. Particulars: read-out: DIZ.
For test [9], the system named is Staphylococcus aureus. Briefly: Antimicrobial activity against Staphylococcus aureus after 24 hrs by micro-dilution susceptibility method. The test is classed as functional. A digest of the protocol: as §1
Test [10] concerns Micrococcus luteus. Briefly: Antimicrobial activity against Micrococcus luteus at 200 ug after 24 hrs by agar disc diffusion method. The test is classed as functional. As to conditions: read-out: DIZ.
The subject of test [11] is Bacillus subtilis. Put plainly: Antimicrobial activity against Bacillus subtilis at 100 ug after 24 hrs by agar disc diffusion method. The test is classed as functional. Put shortly:
(§2)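 Agar disc diffusion on Müller-Hinton agar. Sterile 8 mm filter-paper discs were moistened with the compound in DMSO. Strains were B. subtilis IFO 3007 and M. luteus IFO 3232. Plates were incubated at 37 °C, and growth-inhibition zone diameters were measured in mm after 24 h. DMSO served as the solvent control.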

Test [12] relates to Micrococcus luteus. Briefly: Antimicrobial activity against Micrococcus luteus at 100 ug after 24 hrs by agar disc diffusion method. The test is classed as functional. A digest of the protocol: as §2
The test system of test [13] is Pseudomonas aeruginosa. Briefly: Antimicrobial activity against Pseudomonas aeruginosa at 100 ug after 24 hrs by agar disc diffusion method. Particulars: read-out: DIZ. The test is classed as functional.
Test [14] concerns Escherichia coli. Briefly: Antimicrobial activity against Escherichia coli at 100 ug after 24 hrs by agar disc diffusion method. The test is classed as functional. Particulars: read-out: DIZ.
In test [15] the test system is Staphylococcus aureus. Put plainly: Antimicrobial activity against Staphylococcus aureus at 100 ug after 24 hrs by agar disc diffusion method. The test is classed as functional. As to conditions: read-out: DIZ.

In brackets after ≈: the same amount, converted by molar mass.

Consider `CCOC(=O)c1nc(N)sc1Sc1nc2ccc(C)cc2c(=O)n1Cc1ccccc1`, for which the MIC (commonly the least concentration at which growth counts as inhibited) against Micrococcus luteus [1] is 4 µg/mL (≈ 8.84 µM); in the test with Pseudomonas aeruginosa [3], 4 µg/mL (≈ 8.84 µM); against Escherichia coli [4] it was 2 µg/mL (≈ 4.42 µM); against Bacillus subtilis [7], 2 µg/mL (≈ 4.42 µM); in the test with Staphylococcus aureus [9], 2 µg/mL (≈ 4.42 µM). Further, the zone of inhibition at 200 µg/disc in the test with Bacillus subtilis [2] was determined as 26 mm; with Pseudomonas aeruginosa [5], 18 mm; with Escherichia coli [6] it was 24 mm; in the test with Staphylococcus aureus [8], 24 mm; in the test with Micrococcus luteus [10], 20 mm. The midpoint of inhibition against Dihydrofolate reductase, the IC50, lay at 4 µM.

Regarding `CC(=O)NS(=O)(=O)c1ccc(N)cc1` [SULFACETAMIDE], the MIC with Micrococcus luteus [1] came to 2 µg/mL (≈ 9.34 µM); with Pseudomonas aeruginosa [3], 2 µg/mL (≈ 9.34 µM); against Escherichia coli [4] it was 1 µg/mL (≈ 4.67 µM); in the test with Bacillus subtilis [7], 2 µg/mL (≈ 9.34 µM); in the test with Staphylococcus aureus [9] it was 2 µg/mL (≈ 9.34 µM). The zone of inhibition at 100 µg/disc turned out to be 22 mm in the test with Bacillus subtilis [11] (read-out: DIZ); 18 mm in the test with Micrococcus luteus [12] (read-out: DIZ); 25 mm with Pseudomonas aeruginosa [13]; 28 mm with Escherichia coli [14]; 20 mm in the test with Staphylococcus aureus [15].

For the molecule GENTAMICIN, the MIC amounted to 2 µg/mL in the test on Micrococcus luteus [1], 1 µg/mL in the test on Pseudomonas aeruginosa [3], 2 µg/mL with Bacillus subtilis [7] and 2 µg/mL with Staphylococcus aureus [9]. Further, the inhibition zone (IZ) in the test on Bacillus subtilis [11] was determined as 25 mm; with Micrococcus luteus [12], 18 mm.
